# Experimental data as given in ChEMBL document CHEMBL4364271, “Unveiling the Importance of Amide Protons in CSP:ComD Interactions in Streptococcus pneumoniae” (ACS Med Chem Lett, 2019).
# Active and inactive are the calls of the source. The rule behind the calls is not given here. Non-standard residues stand in square brackets, D forms with d. Residues, ends and D or L forms follow the SMILES beside them. NMeR = CN[C@@H](CCCNC(=N)N)C(=O)O; NMeF = CN[C@@H](Cc1ccccc1)C(=O)O; NMeI = CC[C@H](C)[C@H](NC)C(=O)O; NMeD = CN[C@@H](CC(=O)O)C(=O)O; NMeL = CN[C@@H](CC(C)C)C(=O)O; NMeS = CN[C@@H](CO)C(=O)O
# Key:
# [1] = Antagonist activity at ComD1 receptor in Streptococcus pneumoniae D39 harboring pcomX/lacZ reporter gene assessed as inhibiton of CSP1-stimulated maximum signal preincubated for 30 mins followed by 50 nM CSP1 addition by ONPG based beta-galactosidase assay
# Outline: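 Comx-lacZ β-gal reporter inhibition in D39 (ComD1, CSP1 50 nM) or TIGR4 (ComD2, CSP2 250 nM). Peptides tested over a range of concentrations against the stimulating CSP. Miller units normalized to CSP alone. IC50 given with 95% confidence interval.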
# [2] = Metabolic stability in aqueous ammonium carbonate solution assessed as trypsin/chymotrypsin (unknown origin)-mediated drug degradation by measuring half life at 0.05 ug/ml incubated in shaking conditions in presence of trypsin/chymotrpsin and measured for 48 hrs by RP-HPLC analysis; assay type: ADME; conditions: human
# [3] = Metabolic stability in human plasma at 0.33 mM measured for 3 hrs by RP-HPLC analysis; assay type: ADME, cell-free; conditions: 330 µM
# [4] = system: Streptococcus pneumoniae TIGR4; experiment: Agonist activity at ComD2 receptor in Streptococcus pneumoniae TIGR4 harboring pcomX/lacZ reporter gene at 10 uM incubated for 30 mins by ONPG based beta-galactosidase assay relative to native CSP2
# Outline: (§1)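 Single-dose screen of synthetic peptide at 10 μM in wild-type reporter strains (D39 for ComD1, TIGR4 for ComD2) producing their own CSP and carrying lacZ under the comX promoter. β-gal activity in Miller units normalized to native CSP (CSP1 or CSP2, 100%); DMSO 0%. Triplicates over three separate trials.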
# [5] = Agonist activity at ComD2 receptor in Streptococcus pneumoniae TIGR4 harboring pcomX/lacZ reporter gene incubated for 30 mins by ONPG based beta-galactosidase assay
# Outline: (§2)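 Dose-response in wild-type lacZ reporter strains (comX promoter; D39 for ComD1, TIGR4 for ComD2) producing native CSP. Peptides tested over a range of concentrations. β-gal read-out (Miller units) normalized to native CSP. EC50 reported with 95% confidence interval.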
# [6] = Solubility of the compound in ammonium carbonate solution at pH 8; assay type: physicochemical; conditions: buffer
# [7] = system: Streptococcus pneumoniae D39; experiment: Agonist activity at ComD1 receptor in Streptococcus pneumoniae D39 harboring pcomX/lacZ reporter gene at 10 uM incubated for 30 mins by ONPG based beta-galactosidase assay relative to native CSP1; outline: as §1
# [8] = system: Streptococcus pneumoniae D39; experiment: Antagonist activity at ComD1 receptor in Streptococcus pneumoniae D39 harboring pcomX/lacZ reporter gene assessed as inhibiton of CSP1-stimulated maximum signal at 10 uM preincubated for 30 mins followed by 50 nM CSP1 addition by ONPG based beta-galactosidase assay relative to native CSP1
# Outline: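 Inhibition screen: peptides at 10 μM against CSP1 50 nM (D39, ComD1) or CSP2 250 nM (TIGR4, ComD2), in comX-lacZ reporter strains. β-gal Miller units normalized to CSP alone (100%) and DMSO (0%). Triplicates over three separate trials.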
# [9] = Agonist activity at ComD1 receptor in Streptococcus pneumoniae D39 harboring pcomX/lacZ reporter gene incubated for 30 mins by ONPG based beta-galactosidase assay; outline: as §2
Compound,IC50 [1] [nM],half-life at 0.05 ug/ml [2] [h],Stability [3],Activity [4],EC50 [5] [nM],solubility [6],Activity [7],inhibition [8],EC50 [9] [nM]
CC[C@H](C)[C@H](NC(=O)[C@H](Cc1ccccc1)NC(=O)[C@H](CC(=O)O)NC(=O)[C@H](CCCNC(=N)N)NC(=O)[C@H](Cc1ccccc1)NC(=O)[C@H](Cc1ccccc1)NC(=O)[C@H](CCCCN)NC(=O)[C@H](CO)NC(=O)[C@H](CC(C)C)NC(=O)[C@H](CCCNC(=N)N)NC(=O)[C@H](CCSC)NC(=O)[C@H](C)N)C(=O)N[C@@H](CC(C)C)C(=O)N(C)[C@@H](CCC(N)=O)C(=O)N[C@@H](CCCNC(=N)N)C(=O)N[C@@H](CCCCN)C(=O)N[C@@H](CCCCN)C(=O)O,370,6,Stable,–,–,–,–,–,–
CC[C@H](C)[C@H](NC(=O)[C@H](Cc1ccccc1)NC(=O)[C@H](CC(=O)O)NC(=O)[C@H](CCCNC(=N)N)NC(=O)[C@H](Cc1ccccc1)NC(=O)[C@H](Cc1ccccc1)NC(=O)[C@H](CCCCN)N(C)C(=O)[C@H](CO)NC(=O)[C@H](CC(C)C)NC(=O)[C@H](CCCNC(=N)N)NC(=O)[C@H](CCSC)NC(=O)[C@H](C)N)C(=O)N[C@@H](CC(C)C)C(=O)N[C@@H](CCC(N)=O)C(=O)N[C@@H](CCCNC(=N)N)C(=O)N[C@@H](CCCCN)C(=O)N[C@@H](CCCCN)C(=O)O,48,2,Unstable,–,–,–,–,–,–
CC[C@H](C)[C@H](NC(=O)[C@H](CCCNC(=N)N)NC(=O)[C@H](CCSC)NC(=O)[C@@H](N)CCC(=O)O)C(=O)N[C@@H](CO)C(=O)N[C@@H](CCCNC(=N)N)C(=O)N[C@H](C(=O)N[C@H](C(=O)N[C@@H](CC(C)C)C(=O)N(C)[C@@H](CC(=O)O)C(=O)N[C@@H](Cc1ccccc1)C(=O)N[C@@H](CC(C)C)C(=O)N[C@@H](Cc1ccccc1)C(=O)O)[C@@H](C)CC)[C@@H](C)CC (H-EMRISRIIL[NMeD]FLF-OH),–,–,–,> 75%,340,Insoluble,inactive,inactive,–
CC[C@H](C)[C@H](NC(=O)[C@H](CCCNC(=N)N)NC(=O)[C@H](CCSC)NC(=O)[C@@H](N)CCC(=O)O)C(=O)N[C@@H](CO)C(=O)N[C@@H](CCCNC(=N)N)C(=O)N(C)[C@H](C(=O)N[C@H](C(=O)N[C@@H](CC(C)C)C(=O)N[C@@H](CC(=O)O)C(=O)N[C@@H](Cc1ccccc1)C(=O)N[C@@H](CC(C)C)C(=O)N[C@@H](Cc1ccccc1)C(=O)O)[C@@H](C)CC)[C@@H](C)CC (H-EMRISR[NMeI]ILDFLF-OH),–,–,–,> 75%,> 1000,Insoluble,inactive,inactive,–
CC[C@H](C)[C@H](NC(=O)[C@H](CCCNC(=N)N)NC(=O)[C@H](CCSC)NC(=O)[C@@H](N)CCC(=O)O)C(=O)N[C@@H](CO)C(=O)N(C)[C@@H](CCCNC(=N)N)C(=O)N[C@H](C(=O)N[C@H](C(=O)N[C@@H](CC(C)C)C(=O)N[C@@H](CC(=O)O)C(=O)N[C@@H](Cc1ccccc1)C(=O)N[C@@H](CC(C)C)C(=O)N[C@@H](Cc1ccccc1)C(=O)O)[C@@H](C)CC)[C@@H](C)CC (H-EMRIS[NMeR]IILDFLF-OH),–,–,–,> 75%,560,Insoluble,inactive,inactive,–
CC[C@H](C)[C@H](NC(=O)[C@H](CCCNC(=N)N)NC(=O)[C@H](CO)N(C)C(=O)[C@@H](NC(=O)[C@H](CCCNC(=N)N)NC(=O)[C@H](CCSC)NC(=O)[C@@H](N)CCC(=O)O)[C@@H](C)CC)C(=O)N[C@H](C(=O)N[C@@H](CC(C)C)C(=O)N[C@@H](CC(=O)O)C(=O)N[C@@H](Cc1ccccc1)C(=O)N[C@@H](CC(C)C)C(=O)N[C@@H](Cc1ccccc1)C(=O)O)[C@@H](C)CC (H-EMRI[NMeS]RIILDFLF-OH),–,–,–,> 75%,550,Insoluble,inactive,inactive,–
CC[C@H](C)[C@H](NC(=O)[C@H](Cc1ccccc1)NC(=O)[C@H](CC(=O)O)NC(=O)[C@H](CCCNC(=N)N)NC(=O)[C@H](Cc1ccccc1)NC(=O)[C@H](Cc1ccccc1)NC(=O)[C@H](CCCCN)NC(=O)[C@H](CO)NC(=O)[C@H](CC(C)C)NC(=O)[C@H](CCCNC(=N)N)NC(=O)[C@H](CCSC)NC(=O)[C@@H](N)CCC(=O)O)C(=O)N[C@@H](CC(C)C)C(=O)N[C@@H](CCC(N)=O)C(=O)N(C)[C@@H](CCCNC(=N)N)C(=O)O (H-EMRLSKFFRDFILQ[NMeR]-OH),–,–,–,> 75%,> 1000,–,> 75%,–,130
CC[C@H](C)[C@H](NC(=O)[C@H](Cc1ccccc1)NC(=O)[C@H](CC(=O)O)NC(=O)[C@H](CCCNC(=N)N)NC(=O)[C@H](Cc1ccccc1)NC(=O)[C@H](Cc1ccccc1)NC(=O)[C@H](CCCCN)NC(=O)[C@H](CO)NC(=O)[C@H](CC(C)C)NC(=O)[C@H](CCCNC(=N)N)NC(=O)[C@H](CCSC)NC(=O)[C@@H](N)CCC(=O)O)C(=O)N(C)[C@@H](CC(C)C)C(=O)N[C@@H](CCC(N)=O)C(=O)N[C@@H](CCCNC(=N)N)C(=O)O (H-EMRLSKFFRDFI[NMeL]QR-OH),–,–,–,inactive,–,–,inactive,–,> 1000
CC[C@H](C)[C@H](NC(=O)[C@H](Cc1ccccc1)NC(=O)[C@H](CC(=O)O)N(C)C(=O)[C@H](CCCNC(=N)N)NC(=O)[C@H](Cc1ccccc1)NC(=O)[C@H](Cc1ccccc1)NC(=O)[C@H](CCCCN)NC(=O)[C@H](CO)NC(=O)[C@H](CC(C)C)NC(=O)[C@H](CCCNC(=N)N)NC(=O)[C@H](CCSC)NC(=O)[C@@H](N)CCC(=O)O)C(=O)N[C@@H](CC(C)C)C(=O)N[C@@H](CCC(N)=O)C(=O)N[C@@H](CCCNC(=N)N)C(=O)O (H-EMRLSKFFR[NMeD]FILQR-OH),–,–,–,> 75%,> 1000,–,inactive,–,> 1000
CC[C@H](C)[C@H](NC(=O)[C@H](Cc1ccccc1)NC(=O)[C@H](CC(=O)O)NC(=O)[C@H](CCCNC(=N)N)NC(=O)[C@H](Cc1ccccc1)N(C)C(=O)[C@H](Cc1ccccc1)NC(=O)[C@H](CCCCN)NC(=O)[C@H](CO)NC(=O)[C@H](CC(C)C)NC(=O)[C@H](CCCNC(=N)N)NC(=O)[C@H](CCSC)NC(=O)[C@@H](N)CCC(=O)O)C(=O)N[C@@H](CC(C)C)C(=O)N[C@@H](CCC(N)=O)C(=O)N[C@@H](CCCNC(=N)N)C(=O)O (H-EMRLSKF[NMeF]RDFILQR-OH),–,–,–,inactive,–,–,> 75%,–,> 1000
CC[C@H](C)[C@H](NC(=O)[C@H](Cc1ccccc1)NC(=O)[C@H](CC(=O)O)NC(=O)[C@H](CCCNC(=N)N)NC(=O)[C@H](Cc1ccccc1)NC(=O)[C@H](Cc1ccccc1)NC(=O)[C@H](CCCCN)NC(=O)[C@H](CO)N(C)C(=O)[C@H](CC(C)C)NC(=O)[C@H](CCCNC(=N)N)NC(=O)[C@H](CCSC)NC(=O)[C@@H](N)CCC(=O)O)C(=O)N[C@@H](CC(C)C)C(=O)N[C@@H](CCC(N)=O)C(=O)N[C@@H](CCCNC(=N)N)C(=O)O (H-EMRL[NMeS]KFFRDFILQR-OH),–,–,–,> 75%,> 1000,–,> 75%,–,280
CC[C@H](C)[C@H](NC(=O)[C@H](CCCNC(=N)N)NC(=O)[C@H](CO)NC(=O)[C@H]([C@@H](C)CC)N(C)C(=O)[C@H](CCCNC(=N)N)NC(=O)[C@H](CCSC)NC(=O)[C@@H](N)CCC(=O)O)C(=O)N[C@H](C(=O)N[C@@H](CC(C)C)C(=O)N[C@@H](CC(=O)O)C(=O)N[C@@H](Cc1ccccc1)C(=O)N[C@@H](CC(C)C)C(=O)N[C@@H](Cc1ccccc1)C(=O)O)[C@@H](C)CC (H-EMR[NMeI]SRIILDFLF-OH),–,–,–,> 75%,> 1000,Insoluble,inactive,inactive,–
CC[C@H](C)[C@H](NC(=O)[C@H](Cc1ccccc1)NC(=O)[C@H](CC(=O)O)NC(=O)[C@H](CCCNC(=N)N)NC(=O)[C@H](Cc1ccccc1)NC(=O)[C@H](Cc1ccccc1)NC(=O)[C@H](CCCCN)NC(=O)[C@H](CO)NC(=O)[C@H](CC(C)C)N(C)C(=O)[C@H](CCCNC(=N)N)NC(=O)[C@H](CCSC)NC(=O)[C@@H](N)CCC(=O)O)C(=O)N[C@@H](CC(C)C)C(=O)N[C@@H](CCC(N)=O)C(=O)N[C@@H](CCCNC(=N)N)C(=O)O (H-EMR[NMeL]SKFFRDFILQR-OH),–,–,–,inactive,–,–,> 75%,–,280
H-EMRLSKFFRDFILQR-OH,–,4,–,–,> 1000,–,–,–,8.1
